This passage reports Ki and IC50 results from ChEMBL document CHEMBL1137269, “Identification of substituted 4-aminopiperidines and 3-aminopyrrolidines as potent MCH-R1 antagonists for the treatment of obesity” (Bioorg Med Chem Lett, 2006).

Molecules are shown by their SMILES.

T1 sequence (Q99705 whole entry): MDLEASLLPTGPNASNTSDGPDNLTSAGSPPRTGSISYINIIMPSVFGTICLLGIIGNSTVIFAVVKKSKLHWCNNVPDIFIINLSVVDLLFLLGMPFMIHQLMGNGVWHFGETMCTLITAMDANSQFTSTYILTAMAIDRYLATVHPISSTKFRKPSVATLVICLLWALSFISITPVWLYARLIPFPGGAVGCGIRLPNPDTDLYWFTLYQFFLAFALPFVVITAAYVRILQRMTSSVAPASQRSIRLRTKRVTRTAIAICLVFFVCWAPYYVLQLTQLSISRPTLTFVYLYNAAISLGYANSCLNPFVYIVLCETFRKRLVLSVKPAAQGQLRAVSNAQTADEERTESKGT

The target of the first assay is T1, Melanin-concentrating hormone receptor 1 (Homo sapiens, UniProt Q99705). The assay is described as follows: Binding activity against human MCH-R1. An outline of the steps:
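Whole-cell competition binding in HEK-293 cells overexpressing MCH-R1 (SLC-1). Cells were incubated with varying compound concentrations plus 25 nM europium-labelled MCH, then washed free of unbound label, and residual bound europium-MCH was quantified. Non-specific binding was defined with unlabelled MCH. Values are means of at least two experiments unless indicated otherwise.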
For the compound `COc1cc(OC)cc(C(=O)NC2CCN(C/C=C/c3ccccc3)CC2)c1`, the Ki (commonly the dissociation constant of the complex between target and ligand, obtained from inhibition or displacement) was determined as 12 nM.

Consider `COc1cc(OC)cc(C(=O)NC2CCN(CCCc3ccccc3)CC2)c1`, for which the Ki is over 100000 nM. On the same count and under the same terms, with `COc1cc(OC)cc(C(=O)NC2CCN(CC3CCc4ccccc4C3)CC2)c1` (centres undefined) the figure was 136 nM; with `COc1cc(OC)cc(C(=O)NC2CCN(Cc3ccc4ccccc4n3)CC2)c1`, 625 nM; with `COc1cc(C(=O)NC2CCN(Cc3ccc4ccccc4c3)CC2)cc(OC)c1OC`, 286 nM.

`COc1cc(OC)cc(C(=O)NC2CCN(Cc3ccccc3)CC2)c1` gave a Ki of 302 nM.

For `O=C(NC1CCN(Cc2ccc3cc(F)ccc3c2)CC1)c1ccccc1`, the Ki was 125 nM. Still for that read-out and setting: for `COc1cc(OC)cc(C(=O)NC2CCN(Cc3ccc4cc(F)ccc4c3)CC2)c1` the value was 32 nM; for `COc1cc(C(=O)N[C@@H]2CCN(Cc3ccc4ccccc4c3)C2)ccc1F`, 62 nM.

The compound `COc1cc(OC)cc(C(=O)NC2CCN(C(C)c3ccc4ccccc4c3)CC2)c1` (centres undefined) yielded an inhibition constant Ki of 25 nM. This Ki is about 2.5-fold lower than that of the compound before.

In turn, `CCOc1cc(OCC)cc(C(=O)NC2CCN(Cc3ccc4ccccc4c3)CC2)c1` yielded a Ki of 56 nM.

For `COc1ccc(C(=O)NC2CCN(Cc3ccc4ccccc4c3)CC2)cc1OC`, the affinity corresponds to a Ki of 1000 nM.

`COc1cc(OC)cc(C(=O)N(C)C2CCN(Cc3ccc4ccccc4c3)CC2)c1` displayed a Ki of 169 nM. Against the preceding compound, the Ki is about 5.9-fold lower. The same measure, in the same setting: with `COc1cc(OC)cc(C(=O)N[C@@H]2CCN(C(C)c3ccc4ccccc4c3)C2)c1` (some centres undefined) the figure was 12 nM; with `COc1cc(OC)cc(C(=O)N[C@@H]2CCN(C/C=C/c3ccccc3)C2)c1`, 17 nM. On the same count and under the same terms, for `COc1cc(OC)cc(C(=O)NC2CCN(Cc3ccc4ccccc4c3)CC2)c1` the value was 27 nM; for `O=C(NC1CCN(Cc2ccc3ccccc3c2)CC1)c1cc(F)cc(F)c1`, 65 nM; for `O=C(NC1CCN(Cc2ccc3ccccc3c2)CC1)c1ccccc1`, 347 nM.

`COc1cc(C(=O)NC2CCN(Cc3ccc4ccccc4c3)CC2)ccc1F` came in with a Ki of 13 nM. Against the preceding compound, the Ki is about 27-fold lower.

In turn, `COc1cccc(C(=O)N[C@@H]2CCN(Cc3ccc4ccccc4c3)C2)c1` showed a Ki of 67 nM.

The compound `O=C(NC1CCN(Cc2ccc3ccccc3c2)CC1)c1ccc(F)c(F)c1` registered a Ki of 18 nM. Compound `COc1cc(OC)cc(C(=O)N[C@@H]2CCN(Cc3ccc4ccccc4c3)C2)c1` had a Ki of 7 nM. Still for that read-out and setting: for `O=C(NCc1ccc(F)c(F)c1)[C@H]1[C@@H]2CN(Cc3ccc4ccccc4c3)C[C@@H]21` the value was 40 nM; for `COc1cc(OC)cc(C(=O)NCCCNCc2ccc3ccccc3c2)c1`, over 100000 nM. On the same count and under the same terms, for `O=C(NCc1ccc(F)c(F)c1)[C@@H]1[C@@H]2CN(Cc3ccc4ccccc4c3)C[C@@H]21` the value was over 100000 nM; for `O=C(NC1CCN(Cc2ccc3ccccc3c2)CC1)c1cc(F)c(F)c(F)c1`, 9 nM.

With `COc1cc(OC)cc(C(=O)N[C@@H]2CCN(Cc3ccc4ccccc4c3)C[C@H]2C)c1`, the Ki is 133 nM. On the same count and under the same terms, with `COc1cc(OC)cc(C(=O)NC2(C)CCN(Cc3ccc4ccccc4c3)CC2)c1` the figure was 86 nM. Same read-out and setting: with `O=C(NC1CCN(Cc2ccc3ccccc3c2)CC1)c1ccc(Cl)cc1` the figure was 232 nM; with `CN(C)c1cccc(C(=O)NC2CCN(Cc3ccc4ccccc4c3)CC2)c1`, 125 nM; with `COc1cc(OC)cc(C(=O)NC2CCCN(Cc3ccc4ccccc4c3)C2)c1` (centres undefined), over 100000 nM. Still for that read-out and setting: with `COc1cc(OC)cc(C(=O)NC2CCN(CC[C@H](O)c3ccccc3)CC2)c1` the figure was 505 nM; with `COc1cc(OC)cc(C(=O)N[C@@H]2CCN(Cc3ccc4ccccc4c3)C[C@@H]2C)c1`, 170 nM; with `COc1cc(OC)cc(C(=O)N[C@H]2CCN(Cc3ccc4ccccc4c3)C2)c1`, 484 nM.

`COc1cc(OC)cc(C(=O)NC2CCN(Cc3ccc(Cl)c(Cl)c3)CC2)c1` gave a Ki of 205 nM. Same read-out and setting: for `COc1cc(OC)cc(C(=O)NC2CCN(Cc3cc4ccccc4n3C)CC2)c1` the value was 142 nM; for `COc1cc(OC)cc(C(=O)NC2CC(C)(C)N(Cc3ccc4ccccc4c3)C(C)(C)C2)c1`, over 100000 nM. Still for that read-out and setting: with `COc1cc(OC)cc(C(=O)N[C@@H]2CCN(Cc3ccccc3)C2)c1` the figure was 8070 nM. Same read-out and setting: for `O=C(NC1CCN(Cc2ccc3ccccc3c2)CC1)c1cccc(O)c1` the value was 570 nM; for `COc1cccc(C(=O)NC2CCN(Cc3ccc4ccccc4c3)CC2)c1`, 29 nM; for `COc1cc(OC)cc(C(=O)NC2CCN(Cc3ccc4cc(OC)ccc4c3)CC2)c1`, 99 nM. As for `O=C(NC1CCN(Cc2ccc3ccccc3c2)CC1)c1ccc(F)cc1`, the affinity, expressed as Ki, was 36 nM.

The compound `COc1cc(OC)cc(C(=O)N[C@@H]2CCN(C(C)/C=C/c3ccccc3)C2)c1` (some centres undefined) returned a Ki of 23 nM.

For the next assay, the target named is T1, Melanin-concentrating hormone receptor 1. The assay can be described thus: Inhibition of MCH-mediated calcium release by CHO cells expressing human MCH-R1. It is filed as functional, cell-based.
`O=C(NC1CCN(Cc2ccc3cc(F)ccc3c2)CC1)c1ccccc1`: the IC50 (usually the concentration that gives 50% inhibition) was 109 nM.

For `COc1cc(OC)cc(C(=O)N[C@@H]2CCN(C/C=C/c3ccccc3)C2)c1`, the IC50 amounted to 42 nM. Still for that read-out and setting: for `COc1cc(OC)cc(C(=O)NC2CCN(Cc3ccc4ccccc4c3)CC2)c1` the value was 62 nM. On the same count and under the same terms, with `O=C(NC1CCN(Cc2ccc3ccccc3c2)CC1)c1ccccc1` the figure was 948 nM; with `O=C(NC1CCN(Cc2ccc3ccccc3c2)CC1)c1ccc(F)c(F)c1`, 52 nM. On the same count and under the same terms, with `COc1cc(OC)cc(C(=O)N[C@@H]2CCN(Cc3ccc4ccccc4c3)C2)c1` the figure was 18 nM.
